Measured values taken from ChEMBL document CHEMBL1154305, “Drimane sesquiterpenoids from the fungus Aspergillus ustus isolated from the marine sponge Suberites domuncula” (J Nat Prod, 2009).
Values after ≈ are worked out from the molar mass of the structure shown. Active and inactive are the calls of the source. The calls are words filed in the database; no cut-off is given here.

What was measured:
Assay type in all cases: functional, cell-based
[1] = tested on: PC-12; experiment: Cytotoxicity against rat PC12 cells at 0.1 to 10 ug/ml by MTT assay
Summary of the method: (§1)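 MTT viability read-out on L5178Y, HeLa and PC12 cells over 0.1-10 µg/mL, with EC50 values given in µg/mL; a positive control was run alongside. Other details follow an earlier protocol.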

[2] = tested on: HeLa; experiment: Cytotoxicity against human HeLa cells at 0.1 to 10 ug/ml by MTT assay; summary of the method: as §1
[3] = tested on: L5178Y; experiment: Cytotoxicity against mouse L5178Y cells at 0.1 to 10 ug/ml by MTT assay; summary of the method: as §1
[4] = tested on: L5178Y; experiment: Cytotoxicity against mouse L5178Y cells by MTT assay; summary of the method: as §1
[5] = tested on: HeLa; experiment: Cytotoxicity against human HeLa cells by MTT assay; summary of the method: as §1
[6] = tested on: PC-12; experiment: Cytotoxicity against rat PC12 cells by MTT assay; summary of the method: as §1

SMILES | Activity [1] | Activity [2] | Activity [3] | EC50 [4] | EC50 [5] | EC50 [6]
CC1=CC(=O)[C@H]2C(C)(C)C[C@H](O)C[C@]2(C)[C@H]1CO | inactive | inactive | inactive | – | – | –
C/C=C/C=C/C=C/C(=O)O[C@@H]1C=C2COC(=O)[C@]2(O)[C@@]2(C)CCCC(C)(C)[C@H]12 | – | – | – | 1.9 µg/mL (≈ 4.92 µM) | 7.5 µg/mL (≈ 19.4 µM) | > 10 µg/mL
CC1(C)CCC[C@@]2(C)[C@H]1[C@H](OC(=O)/C=C/C=C/C=O)C=C1COC(=O)[C@@]12O [USTUSOLATE E] | – | – | – | 0.6 µg/mL (≈ 1.6 µM) | 5.9 µg/mL (≈ 15.8 µM) | 7.2 µg/mL (≈ 19.2 µM)
CC1(C)C[C@H](O)C[C@@]2(C)[C@H]1[C@H](O)C=C1COC(=O)[C@@]12O | inactive | inactive | inactive | – | – | –
CC1=CC(=O)[C@H]2C(C)(C)C[C@H](O)C[C@]2(C)[C@@]1(O)CO | inactive | inactive | inactive | – | – | –
CC1=CC(=O)[C@H]2C(C)(C)[C@@H](O)CC[C@]2(C)[C@H]1CO | inactive | inactive | inactive | – | – | –
CC(O)C(O)/C=C/C=C/C(=O)O[C@@H]1C=C2COC(=O)[C@]2(O)[C@@]2(C)CCCC(C)(C)[C@H]12 (stereo in doubt; 9) | inactive | inactive | inactive | – | – | –
CC1(C)CCC[C@@]2(C)[C@H]1[C@H](OC(=O)/C=C/C=C/C(=O)O)C=C1COC(=O)[C@@]12O | – | – | – | 5.3 µg/mL (≈ 13.6 µM) | > 10 µg/mL | > 10 µg/mL
CC1=CC(=O)[C@H]2C(C)(C)[C@@H](O)CC[C@]2(C)[C@@]1(O)CO | inactive | inactive | inactive | – | – | –
CC(O)C(O)/C=C/C=C/C(=O)O[C@@H]1C=C2COC(=O)[C@]2(O)[C@@]2(C)CCCC(C)(C)[C@H]12 (stereo in doubt; 8) | inactive | inactive | inactive | – | – | –
